In data set [1] the target is T1, Tyrosine-protein phosphatase non-receptor type 5 (Homo sapiens, UniProt P54829).
T1 sequence (P54829 whole entry): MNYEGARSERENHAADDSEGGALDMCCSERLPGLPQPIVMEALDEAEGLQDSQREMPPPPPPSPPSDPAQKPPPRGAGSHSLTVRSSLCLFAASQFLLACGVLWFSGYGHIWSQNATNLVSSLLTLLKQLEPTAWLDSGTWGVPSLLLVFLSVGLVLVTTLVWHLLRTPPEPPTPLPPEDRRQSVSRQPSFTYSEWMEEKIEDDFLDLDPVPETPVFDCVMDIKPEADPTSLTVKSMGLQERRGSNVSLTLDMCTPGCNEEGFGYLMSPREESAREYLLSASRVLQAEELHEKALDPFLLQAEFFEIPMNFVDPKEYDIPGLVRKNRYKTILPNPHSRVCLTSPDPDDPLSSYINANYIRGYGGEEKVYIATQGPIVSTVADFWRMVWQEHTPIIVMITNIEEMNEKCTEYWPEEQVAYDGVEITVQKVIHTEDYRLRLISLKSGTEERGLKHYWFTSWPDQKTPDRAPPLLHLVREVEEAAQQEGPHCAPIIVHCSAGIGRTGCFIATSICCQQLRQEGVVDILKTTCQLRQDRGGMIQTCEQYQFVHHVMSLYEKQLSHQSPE
Kind of data set: Inhibition of human PTPN5 expressed in Escherichia coli Rosetta 2 (DE3) using pNPP as substrate after 45 mins by spectrophotometric method.

The subject of data set [2] is Mycobacterium tuberculosis. Kind of data set: Antitubercular activity against Mycobacterium tuberculosis H37Rv after 5 days at 200 uM relative to control. It counts as functional. The settings on record: 120 h. The gist of the method: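 M. tuberculosis grown in liquid culture with compound at a fixed 200 μM for 5 days. Growth inhibition expressed as percent of control.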

Data set [3] concerns the target T2, Tyrosine-protein phosphatase non-receptor type 1 (Homo sapiens, UniProt P18031).
T2 sequence (P18031 whole entry): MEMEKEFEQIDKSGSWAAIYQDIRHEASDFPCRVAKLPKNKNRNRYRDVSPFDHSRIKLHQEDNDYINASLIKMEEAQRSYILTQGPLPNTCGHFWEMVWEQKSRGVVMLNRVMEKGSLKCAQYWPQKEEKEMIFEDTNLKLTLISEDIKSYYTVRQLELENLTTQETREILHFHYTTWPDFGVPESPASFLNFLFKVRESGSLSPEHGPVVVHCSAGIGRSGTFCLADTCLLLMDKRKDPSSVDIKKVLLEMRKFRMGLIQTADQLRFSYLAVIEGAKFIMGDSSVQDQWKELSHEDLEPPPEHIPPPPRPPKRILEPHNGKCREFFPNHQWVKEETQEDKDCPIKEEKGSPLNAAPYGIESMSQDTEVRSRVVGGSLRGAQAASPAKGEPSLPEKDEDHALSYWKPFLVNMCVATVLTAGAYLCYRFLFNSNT
Kind of data set: Inhibition of human PTPN1 expressed in Escherichia coli Rosetta 2 (DE3) using pNPP as substrate after 45 mins by spectrophotometric method.

Data set [4] deals with T3, Phosphotyrosine protein phosphatase (Mycobacterium tuberculosis, UniProt A0A045ISB3).
T3 sequence (A0A045ISB3 whole entry): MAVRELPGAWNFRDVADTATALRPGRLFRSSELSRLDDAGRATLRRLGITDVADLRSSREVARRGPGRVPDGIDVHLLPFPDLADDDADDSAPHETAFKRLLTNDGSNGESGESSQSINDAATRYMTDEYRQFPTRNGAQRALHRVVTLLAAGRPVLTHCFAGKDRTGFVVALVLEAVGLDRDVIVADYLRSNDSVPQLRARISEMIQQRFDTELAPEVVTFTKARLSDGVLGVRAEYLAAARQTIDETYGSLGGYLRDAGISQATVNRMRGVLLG
Kind of data set: Inhibition of Mycobacterium tuberculosis His-tagged PtpB expressed in Escherichia coli Rosetta 2 (DE3) using pNPP as substrate after 30 mins by spectrophotometric method.

Data set [5] can be described thus: Cytotoxicity against human HEK293 cells assessed as reduction in cell viability after 48 hrs by Alamar blue assay. It counts as cell-based. An outline of the steps: (§1)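 Alamar Blue viability read-out. Human liver (THLE-3) and kidney (HEK 293) cells incubated with compound for 48 h. Tested in dose-response to derive CC50.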
A general note: Alamar Blue is a resazurin reagent that responds to reducing activity.

In data set [6] the target is T4, E. coli GroEL/ES (Escherichia coli, UniProt P0A6F5). Kind of data set: Inhibition of Escherichia coli GroEL expressed in Escherichia coli DH5alpha/Escherichia coli GroES expressed in Escherichia coli BL21 (DE3) assessed as reduction in GroEL/GroES-mediated denatured rhodanese refolding by measuring rhodanese enzyme activity after 45 mins by Fe(SCN)3 dye based spectrometric analysis.

Data set [7] can be described thus: Cytotoxicity against human THLE3 cells assessed as reduction in cell viability after 48 hrs by Alamar blue assay. It counts as cell-based. The gist of the method:
as §1

Data set [8] can be described thus: Inhibition of refolded rhodanese (unknown origin) preincubated with Escherichia coli GroEL/GroES for 60 mins by measuring rhodanese enzyme activity followed by compound addition by Fe(SCN)3 dye based spectrometric analysis. Also on record: species or system Homo sapiens.
The target of data set [9] is T4, E. coli GroEL/ES. Kind of data set: Inhibition of Escherichia coli GroEL expressed in Escherichia coliDH5alpha/Escherichia coli GroES expressed in Escherichia coli BL21 (DE3) assessed as reduction in GroEL/GroES-mediated denatured pig heart mitochondrial MDH refolding by measuring MDH enzyme activity using sodium mesoxalate as substrate after 20 to 40 mins by spectrometric analysis.

The target in data set [10] is T5, Tyrosine-protein phosphatase non-receptor type 2 (Homo sapiens, UniProt P17706).
T5 sequence (P17706 whole entry): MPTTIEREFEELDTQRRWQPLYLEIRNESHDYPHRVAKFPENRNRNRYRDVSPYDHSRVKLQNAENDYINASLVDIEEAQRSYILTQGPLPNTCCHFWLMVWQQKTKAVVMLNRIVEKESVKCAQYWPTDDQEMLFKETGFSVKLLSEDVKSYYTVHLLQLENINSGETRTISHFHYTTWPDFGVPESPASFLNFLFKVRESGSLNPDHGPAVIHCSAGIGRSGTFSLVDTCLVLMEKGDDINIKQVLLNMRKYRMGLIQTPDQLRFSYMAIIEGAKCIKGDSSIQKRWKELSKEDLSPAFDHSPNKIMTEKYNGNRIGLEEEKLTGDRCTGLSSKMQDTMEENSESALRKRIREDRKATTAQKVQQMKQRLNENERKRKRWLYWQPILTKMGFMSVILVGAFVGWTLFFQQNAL
Kind of data set: Inhibition of human PTPN2 expressed in Escherichia coli Rosetta 2 (DE3) using pNPP as substrate after 45 mins by spectrophotometric method.

Data set [11] addresses T6, Malate dehydrogenase, mitochondrial (Sus scrofa, UniProt P00346).
T6 sequence (P00346 whole entry): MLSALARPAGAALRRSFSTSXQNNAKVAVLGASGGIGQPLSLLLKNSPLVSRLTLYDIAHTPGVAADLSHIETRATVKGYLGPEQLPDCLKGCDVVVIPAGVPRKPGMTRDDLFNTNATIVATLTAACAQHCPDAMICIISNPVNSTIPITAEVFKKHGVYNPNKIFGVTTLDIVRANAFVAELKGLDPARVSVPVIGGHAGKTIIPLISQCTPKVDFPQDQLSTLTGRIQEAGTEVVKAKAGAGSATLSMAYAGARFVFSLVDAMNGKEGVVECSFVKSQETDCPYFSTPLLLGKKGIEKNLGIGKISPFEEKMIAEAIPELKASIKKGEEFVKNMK
Kind of data set: Inhibition of refolded pig heart mitochondrial MDH preincubated with Escherichia coli GroEL/GroES for 45 mins using sodium mesoxalate as substrate followed by compound addition and measured after 20 to 30 mins by spectrometric analysis.

Another data set has as its target HSP60/HSP10 (Homo sapiens, UniProt P10809). Kind of data set: Inhibition of human HSP60 expressed in Escherichia coli Rosetta 2(DE3)/human HSP10 expressed in Escherichia coli Rosetta 2(DE3) pLysS cells assessed as reduction in HSP60/HSP10-mediated denatured pig heart mitochondrial MDH refolding by measuring MDH enzyme activity using sodium mesoxalate as substrate after 40 to 60 mins by spectrometric analysis.

Where only a bound is given, the exact number is not on record here.

Sequence of HSP60/HSP10 (P10809 whole entry): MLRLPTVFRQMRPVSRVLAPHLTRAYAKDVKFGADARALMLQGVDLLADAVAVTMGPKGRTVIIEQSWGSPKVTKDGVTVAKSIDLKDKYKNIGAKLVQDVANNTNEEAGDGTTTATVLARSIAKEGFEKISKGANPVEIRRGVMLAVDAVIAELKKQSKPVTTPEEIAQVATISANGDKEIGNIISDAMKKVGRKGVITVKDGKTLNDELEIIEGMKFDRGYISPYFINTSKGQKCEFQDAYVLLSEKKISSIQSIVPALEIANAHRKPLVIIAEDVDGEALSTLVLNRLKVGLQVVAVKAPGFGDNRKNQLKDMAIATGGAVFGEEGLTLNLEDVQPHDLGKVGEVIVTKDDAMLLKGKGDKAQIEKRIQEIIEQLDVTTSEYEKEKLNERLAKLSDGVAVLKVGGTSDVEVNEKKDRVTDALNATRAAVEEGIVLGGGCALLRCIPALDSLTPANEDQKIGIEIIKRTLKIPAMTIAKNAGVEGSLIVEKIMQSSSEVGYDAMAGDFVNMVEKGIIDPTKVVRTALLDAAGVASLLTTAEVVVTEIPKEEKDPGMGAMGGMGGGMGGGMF
Sequence of HSP60/HSP10 (P61604 whole entry, further chain): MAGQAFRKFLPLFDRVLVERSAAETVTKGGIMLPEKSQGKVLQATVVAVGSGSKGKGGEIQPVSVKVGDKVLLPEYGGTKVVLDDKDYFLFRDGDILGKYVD
T4 sequence (P0A6F5 whole entry, looked up): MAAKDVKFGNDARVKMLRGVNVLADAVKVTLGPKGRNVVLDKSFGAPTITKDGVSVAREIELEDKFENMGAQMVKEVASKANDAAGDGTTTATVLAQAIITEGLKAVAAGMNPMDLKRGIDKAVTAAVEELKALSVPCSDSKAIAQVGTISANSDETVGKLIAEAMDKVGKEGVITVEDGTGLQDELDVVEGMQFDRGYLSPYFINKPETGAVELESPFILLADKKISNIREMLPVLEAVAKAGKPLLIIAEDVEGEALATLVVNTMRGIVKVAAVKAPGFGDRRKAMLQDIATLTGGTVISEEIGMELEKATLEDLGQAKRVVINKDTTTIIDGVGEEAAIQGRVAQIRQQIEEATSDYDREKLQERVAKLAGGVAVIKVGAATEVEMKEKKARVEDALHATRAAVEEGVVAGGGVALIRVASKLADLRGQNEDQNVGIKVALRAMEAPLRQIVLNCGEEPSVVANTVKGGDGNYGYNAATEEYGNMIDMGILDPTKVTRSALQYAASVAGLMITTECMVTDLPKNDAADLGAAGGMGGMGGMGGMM

The IC50 is the point on the concentration scale where inhibition reaches its midpoint. By inhibition is commonly meant the change of the read-out against control, counted positive when it falls. Higher therefore signals strong suppression. A word on the CC50: it is the concentration giving 50% cytotoxicity. For the compound `CS(=O)(=O)Nc1ccc(-c2nc3ccccc3o2)cc1`, the IC50 in data set [1] is above 100 µM; in [3], above 100 µM; in [4] it was above 100 µM; at E. coli GroEL/ES [6], above 250 µM; in data set [8] it was above 100 µM; on E. coli GroEL/ES [9], above 100 µM. The IC50 was above 100 µM in [10], above 63 µM in data set [11] and above 100 µM at HSP60/HSP10. In [2], this compound gave an inhibition at 200 µM of 23%. Besides, the CC50 at 48 h in [5] and in data set [7] was above 100 µM each time.
With `COc1ccc(Cl)cc1S(=O)(=O)Nc1ccc2oc(-c3ccccc3)nc2c1`, the IC50 in [1] was 37 µM; in [3] it was 27 µM; in data set [4] it was 31 µM; on E. coli GroEL/ES [6], 105 µM; in [8], above 100 µM; on E. coli GroEL/ES [9], 81 µM. For the same compound, the IC50 was 25 µM in data set [10], above 63 µM in data set [11] and above 100 µM at HSP60/HSP10. Besides, in data set [2], at 200 µM the inhibition was 0%. Further, the CC50 at 48 h in data set [5] came out at 74 µM; in data set [7], 31 µM.
For the compound `O=S(=O)(Nc1ccc2oc(-c3ccccc3)nc2c1)c1ccccc1Cl`, the IC50 was 35 µM in data set [1]; 40 µM in data set [3]; 50 µM in [4]; 103 µM on E. coli GroEL/ES [6]; above 100 µM in [8]; 90 µM on E. coli GroEL/ES [9]. Besides, the IC50 was 42 µM in data set [10], above 63 µM in data set [11] and above 100 µM at HSP60/HSP10. The same compound gave an inhibition at 200 µM in data set [2] of 13%. In addition, the CC50 at 48 h was 73 µM in data set [5] and 43 µM in data set [7].
With `O=S(=O)(Nc1ccc2oc(-c3ccccc3)nc2c1)c1cccc(O)c1`, the IC50 is 72 µM in [1]; above 100 µM in data set [3]; 98 µM in data set [4]; 103 µM on E. coli GroEL/ES [6]; above 100 µM in data set [8]; 58 µM at E. coli GroEL/ES [9]. The IC50 in data set [10] is above 100 µM; in data set [11], above 63 µM; at HSP60/HSP10, 76 µM. Besides, testing at 200 µM in [2] gave an inhibition of 3%. In addition, the CC50 at 48 h was above 100 µM in data set [5] and 79 µM in data set [7].
Take `O=S(=O)(Nc1ccc(-c2nc3ccccc3o2)cc1)c1ccccc1F`: the IC50 in [1] was 70 µM; in [3] it was 55 µM; in [4] it was 85 µM; at E. coli GroEL/ES [6], 180 µM; in data set [8], above 100 µM; on E. coli GroEL/ES [9], above 100 µM. In addition, the results for the IC50 (in data set [10]; in data set [11]; on HSP60/HSP10) were 80 µM, above 63 µM and above 100 µM, respectively. Besides, in [2], the inhibition at 200 µM stood at 8%. Further, the CC50 at 48 h in [5] and in [7] was above 100 µM throughout.
Take `O=S(=O)(Nc1ccc2oc(-c3ccccc3)nc2c1)c1ccccc1C(F)(F)F`: the IC50 was 37 µM in [1]; 44 µM in data set [3]; 58 µM in data set [4]; 162 µM on E. coli GroEL/ES [6]; above 100 µM in data set [8]; 92 µM at E. coli GroEL/ES [9]. Besides, the IC50 in [10] is 55 µM; in [11] it was above 63 µM; at HSP60/HSP10, above 100 µM. In [2], the inhibition at 200 µM came to 45%. The CC50 at 48 h in data set [5] was determined as 80 µM; in data set [7] it was 59 µM.
Turning to `O=S(=O)(Nc1ccc2oc(-c3ccccc3)nc2c1)c1ccc(Cl)cc1`, the IC50 in data set [1] was 26 µM; in data set [3], 44 µM; in [4], 56 µM; on E. coli GroEL/ES [6], 149 µM; in data set [8] it was above 100 µM; at E. coli GroEL/ES [9] it was above 100 µM. Besides, the figures for the IC50 (in [10]; in [11]; on HSP60/HSP10) were 35 µM, above 63 µM and above 100 µM, respectively. This compound returned an inhibition at 200 µM in [2] of 0%. In addition, the CC50 at 48 h turned out to be 65 µM in data set [5] and 40 µM in [7].
`O=S(=O)(Nc1ccc(-c2nc3ccccc3o2)cc1)c1ccc(Cl)cc1`: the half-inhibitory concentration (IC50) was 36 µM in [1]; 43 µM in data set [3]; 46 µM in data set [4]; 151 µM on E. coli GroEL/ES [6]; above 100 µM in data set [8]; above 100 µM on E. coli GroEL/ES [9]. Further, the IC50 was 42 µM in data set [10], above 63 µM in [11] and 61 µM at HSP60/HSP10. Besides, in [2], the inhibition at 200 µM is 7%. Further, the CC50 at 48 h in data set [5] is above 100 µM; in data set [7] it was 81 µM.
With `O=S(=O)(Nc1ccc(-c2nc3ccccc3o2)cc1)c1ccccc1O`, the IC50 in data set [1] is 36 µM; in data set [3] it was 33 µM; in data set [4], 31 µM; on E. coli GroEL/ES [6], 126 µM; in data set [8] it was above 100 µM; on E. coli GroEL/ES [9] it was 83 µM. Also, the figures for the IC50 (in data set [10]; in data set [11]; at HSP60/HSP10) were 57 µM, above 63 µM and above 100 µM, respectively. In data set [2], this compound showed an inhibition at 200 µM of 0%. Besides, the values for the CC50 at 48 h in data set [5] and in data set [7] were above 100 µM and 81 µM, respectively.
